TbMetRS inhib – T. brucei MetRS inhibitors, primary screen, biochemical, luminescence; methionyl-tRNA synthetase (Trypanosoma brucei brucei); purified T. brucei MetRS, ATP depletion, Kinase-Glo luminescence; inhibition, % at 11.9 µM; hit rate 0.4% among 360,000;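 active means inhibition above a per-plate cutoff of the control wells' mean inhibition plus 3 SD, cut at about 5.5% in these data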;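 further: 0% = DMSO wells median and 100% = median of wells with control inhibitor compound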
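Measured by: Kinase-Glo luciferase luminescence reporting remaining unconsumed ATP. Material: purified T. brucei MetRS enzyme. Doses: 11.9 µM compound single dose, 0.9% DMSO. Medium: HEPES buffer containing pyrophosphatase, BSA, spermine, DTT. Times: 15 min preincubation, 2 h reaction, all 25 °C. Reagent: methionine, ATP and bulk E. coli tRNA.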
PREPL inhibitor – PREPL enzyme inhibitors, primary screen, biochemical, fluorescence polarization | Prolyl endopeptidase-like (Homo sapiens), Q4J6C6 | AID 2751, 2010 | recombinant PREPL, fluorescence polarization activity-based probe | inhibition, % at 5.96 µM | hit rate 0.68% among 320,000; in the data active means inhibition above about 43%;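 further: 0% = enzyme with DMSO and 100% = wells lacking enzyme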
Rpn11 inh – Rpn11 (PSMD14) deubiquitinase inhibitors, primary screen, biochemical, fluorescence polarization, uHTS | human 26S proteasome, Ub4-pepOG fluorescence polarization; 20S core pre-blocked with epoxomicin | 26S proteasome non-ATPase regulatory subunit 14 (Homo sapiens), O00487 | inhibition, % at 20 µM | hit rate 0.59% among 360,000;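 active means inhibition at 20 µM, scaled to each plate's controls, above about 33%, limit read from the data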
CSN inh – inhibitors of CSN-mediated cullin deneddylation, primary screen, biochemical, fluorescence polarization, uHTS; COP9 signalosome complex subunit 5 (Homo sapiens), Q92905; Purified CSN, SCF-Nedd8-OG deneddylation; inhibition, % at 12.5 µM; hit rate 0.38% among 360,000;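 active means pattern-corrected inhibition above about 35%, with an unprinted fluorescence ratio check between 0.5 and 1.5, limit read from the data, passing the limit was not always enough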;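 further: 0% = enzyme with substrate and 100% = substrate without enzyme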
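Schedule: reaction 90 min, room temperature / Assay system: HEK293T-derived human Csn5 enzyme / Input: Csn5 at 0.24 nM final / Measure: inhibition of Csn5 cleavage, % / Control set: substrate-only high control, full reaction low control / Technique: fluorescence polarization of the substrate / Buffer or medium: Tris/NaCl/DTT buffer, pH 7.5 / Reagent: SCFSkp2-Nedd8OG substrate at 10 nM final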
HNF4A DNA FP – change in binding of human HNF4A to DNA, primary screen, biochemical, fluorescence polarization, FITC-DNA; Hepatocyte nuclear factor 4-alpha (Homo sapiens), P41235; 1 h; activity change, % at 10 µM; hit rate 0.3% among 360,000; AID 1224865, 2016; in the data active means activity change above about 30%, passing the limit was not always enough
Target sequence (P41235 whole entry, looked up): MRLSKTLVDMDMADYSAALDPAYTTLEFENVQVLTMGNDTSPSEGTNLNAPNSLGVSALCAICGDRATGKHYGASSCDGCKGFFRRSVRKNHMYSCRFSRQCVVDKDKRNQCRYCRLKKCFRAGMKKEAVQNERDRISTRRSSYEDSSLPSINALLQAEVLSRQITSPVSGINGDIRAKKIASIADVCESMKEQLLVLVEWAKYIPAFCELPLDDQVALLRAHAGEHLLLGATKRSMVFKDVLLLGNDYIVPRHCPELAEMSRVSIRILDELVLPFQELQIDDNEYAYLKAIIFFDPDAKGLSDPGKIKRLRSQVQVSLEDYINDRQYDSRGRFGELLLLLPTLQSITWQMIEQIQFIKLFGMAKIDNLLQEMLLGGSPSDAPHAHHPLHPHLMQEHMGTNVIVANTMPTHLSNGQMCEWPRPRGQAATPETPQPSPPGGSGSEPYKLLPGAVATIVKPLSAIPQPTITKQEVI
Neddyl block – inhibitors of cullin neddylation, primary screen, biochemical, TR-FRET, uHTS, NAE and Ubc12 | NEDD8-conjugating enzyme Ubc12 (Homo sapiens) + NEDD8-activating enzyme E1 regulatory … | inhibition, % at 25 µM | hit rate 0.58% among 360,000 | AID 651699, 2012; in the data active means inhibition above about 36%
Neddyl conf – blockade of NEDD8 conjugation to cullin – biochemical, TR-FRET, single concentration, confirmation. calls only at 25 µM. AID 652217, 2013. shares compounds with Neddyl block. hit rate 13% among 1,800. TR-FRET cullin neddylation biochemical assay; in the data active means inhibition above about 40%;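 further: neddylation substrate is the cullin 1 ring ligase complex with SKP2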
* marks the source's active call; other numbers are inactive results. Most compounds without a hit are left out; they make up all but 2.4% or so of the library.

Results for O=C1NC(=S)S/C1=C\c1ccc(SCc2ccccc2)o1 ?
TbMetRS inhib: 0; PREPL inhibitor: 21; Rpn11 inh: 84*; CSN inh: 69; HNF4A DNA FP: 35*; Neddyl block: -3

What do the screens show for `O=C(NCCCc1ccccc1)c1ccccc1O`?
TbMetRS inhib: 0; PREPL inhibitor: 1; Rpn11 inh: -4; CSN inh: 3; HNF4A DNA FP: 7; Neddyl block: 42*; Neddyl conf: inactive

What do the screens show for `CCN(CC)CCCN(Cc1cc2cc3c(cc2[nH]c1=O)OCO3)C(=S)NCc1ccco1`?
TbMetRS inhib: 1; PREPL inhibitor: 18; Rpn11 inh: -2; CSN inh: 5; HNF4A DNA FP: 3; Neddyl block: 41*; Neddyl conf: inactive

What do the screens show for `COc1ccc(-c2cnc3ccccc3n2)cc1NC(=O)CNC(=O)c1ccccc1`?
TbMetRS inhib: 0; PREPL inhibitor: 6; Rpn11 inh: 9; CSN inh: -2; HNF4A DNA FP: 2; Neddyl block: 39*; Neddyl conf: inactive

Results for O=C(N/N=C/c1ccccc1O)C1(O)c2ccccc2-c2ccccc21 ?
TbMetRS inhib: 0; PREPL inhibitor: -32; Rpn11 inh: -7; CSN inh: 1; HNF4A DNA FP: 2; Neddyl block: 46*; Neddyl conf: inactive

How did Cc1csc(N2CCN(c3cc4c(cc3Cl)nc(-c3ccncc3)n4CCCN3CCCC3)CC2)n1 do in these assays?
TbMetRS inhib: 0; PREPL inhibitor: 30; Rpn11 inh: -9; CSN inh: 0; HNF4A DNA FP: 10; Neddyl block: 30*; Neddyl conf: inactive

How did Cc1sc2nc(SCC(=O)Nc3ccccc3F)[nH]c(=O)c2c1C do in these assays?
TbMetRS inhib: 0; PREPL inhibitor: -4; Rpn11 inh: 0; CSN inh: -3; HNF4A DNA FP: 0; Neddyl block: -41

What do the screens show for `CC(=O)Oc1ccc(C(=O)NCCc2ccccc2)cc1`?
TbMetRS inhib: -1; PREPL inhibitor: -4; Rpn11 inh: -2; CSN inh: -13; HNF4A DNA FP: 6; Neddyl block: -4

Results for COc1cc(Cc2nc3ccccc3n2C(C)c2nc3ccccc3[nH]2)cc(OC)c1 (stereo unspecified) ?
TbMetRS inhib: 0; CSN inh: 4; HNF4A DNA FP: 9; Neddyl block: -13

Results for COc1cccc(/C=C2\SC(=O)NC2=O)c1OCc1ccc(C(=O)O)cc1 ?
TbMetRS inhib: -1; PREPL inhibitor: -2; Rpn11 inh: 0; CSN inh: -4; HNF4A DNA FP: 0; Neddyl block: 0

How did O=C(NN1C(=O)c2ccc3c4c(ccc(c24)C1=O)CC3)c1ccc(Br)cc1 do in these assays?
TbMetRS inhib: -1; PREPL inhibitor: 14; Rpn11 inh: 1; CSN inh: 3; HNF4A DNA FP: 2; Neddyl block: 45*; Neddyl conf: inactive

How did Cc1ccc(S(=O)(=O)/N=C2/NC(=O)/C(=C/c3cccnc3)S2)cc1 do in these assays?
TbMetRS inhib: -1; PREPL inhibitor: 0; Rpn11 inh: 2; CSN inh: 2; HNF4A DNA FP: 1; Neddyl block: -14

How did COc1ccc(N(CC(=O)N2CCN(c3cccc(C)c3C)CC2)S(=O)(=O)c2c(C)noc2C)cc1 do in these assays?
TbMetRS inhib: 0; PREPL inhibitor: -12; Rpn11 inh: 2; CSN inh: 2; HNF4A DNA FP: 0; Neddyl block: 1

What do the screens show for `O=C(O)c1cc(NC(=O)c2cccc(N3C(=O)c4ccccc4C3=O)c2)cc(C(=O)O)c1`?
TbMetRS inhib: 0; PREPL inhibitor: -4; Rpn11 inh: -2; CSN inh: 5; HNF4A DNA FP: -3; Neddyl block: -20

How did CCc1ccc2nc(N3C(=O)C(O)=C(C(=O)c4ccco4)C3c3cccs3)sc2c1 (stereo unspecified) do in these assays?
TbMetRS inhib: 0; PREPL inhibitor: 34; Rpn11 inh: 57*; CSN inh: 11; HNF4A DNA FP: 8; Neddyl block: 9

What do the screens show for `CC[C@@H]1C(c2ccc(F)cc2)=NN(c2ccccc2)[C@H]1C(=O)N1CCOC1=O`?
TbMetRS inhib: 0; Rpn11 inh: 15; CSN inh: 5; HNF4A DNA FP: 1; Neddyl block: -123

What do the screens show for `O=C(Cn1ccc2cc(S(=O)(=O)N3CCCC3)ccc21)NCCc1ccccc1`?
TbMetRS inhib: 0; PREPL inhibitor: -4; Rpn11 inh: -8; CSN inh: 2; HNF4A DNA FP: 4; Neddyl block: 8

How did Cc1ccnc(NS(=O)(=O)c2ccc(NC(=O)Cc3c(F)cccc3Cl)cc2)n1 do in these assays?
TbMetRS inhib: 0; PREPL inhibitor: -7; Rpn11 inh: -4; CSN inh: 0; HNF4A DNA FP: 48*; Neddyl block: 1

What do the screens show for `CCOC(=O)[C@]12CCCC=C1N(Cc1ccccc1)C(=O)[C@H](CC(=O)NCCCN1CCCC1=O)C2`?
TbMetRS inhib: 0; CSN inh: -4; HNF4A DNA FP: -1; Neddyl block: -5

What do the screens show for `COc1ccc(NCc2ccc([N+](=O)[O-])s2)c(OC)c1`?
TbMetRS inhib: -1; PREPL inhibitor: 20; Rpn11 inh: 8; CSN inh: -12; HNF4A DNA FP: 1; Neddyl block: -7

How did CNC(=S)NNC(=O)c1sccc1OCc1ccc(Cl)cc1Cl do in these assays?
TbMetRS inhib: 0; PREPL inhibitor: 6; Rpn11 inh: 0; CSN inh: -6; HNF4A DNA FP: 0; Neddyl block: -10

What do the screens show for `CCCc1cc(-n2cnc3ccccc32)n2c(nc3ccccc32)c1C#N`?
TbMetRS inhib: -1; PREPL inhibitor: -3; Rpn11 inh: 2; CSN inh: 2; HNF4A DNA FP: 9; Neddyl block: 42*; Neddyl conf: inactive

What do the screens show for `O=S(=O)(Nc1cccc(S(=O)(=O)N2CCCC2)c1)c1cccc(Br)c1`?
TbMetRS inhib: 0; PREPL inhibitor: 6; Rpn11 inh: 2; CSN inh: 1; HNF4A DNA FP: 2; Neddyl block: -21

What do the screens show for `COc1cccc(-c2nc(C#N)c(N3CCN(C(=O)c4ccco4)CC3)o2)c1`?
TbMetRS inhib: -1; PREPL inhibitor: 6; Rpn11 inh: 5; CSN inh: -2; HNF4A DNA FP: -4; Neddyl block: 56*; Neddyl conf: inactive

Compound activity (PubChem BioAssay)
